ChEMBL document CHEMBL1157565, “Discovery of 1-[3-(4-bromo-2-methyl-2h-pyrazol-3-yl)-4-methoxyphenyl]-3-(2,4-difluorophenyl)urea (nelotanserin) and related 5-hydroxytryptamine2A inverse agonists for the treatment of insomnia” (J Med Chem, 2010)
Active and inactive are the calls of the source. No cut-off for these calls is given here.

Key:
[1] = molecular target: T1, 5-hydroxytryptamine receptor 2A (Homo sapiens, UniProt P28223); test: Displacement of [3H]DOI from human recombinant 5HT2A receptor expressed in HEK293 cells by scintillation counting; assay type: cell-based; settings: in the assay text read “[125I]DOI” for “[3H]DOI”
T1 sequence (P28223 whole entry): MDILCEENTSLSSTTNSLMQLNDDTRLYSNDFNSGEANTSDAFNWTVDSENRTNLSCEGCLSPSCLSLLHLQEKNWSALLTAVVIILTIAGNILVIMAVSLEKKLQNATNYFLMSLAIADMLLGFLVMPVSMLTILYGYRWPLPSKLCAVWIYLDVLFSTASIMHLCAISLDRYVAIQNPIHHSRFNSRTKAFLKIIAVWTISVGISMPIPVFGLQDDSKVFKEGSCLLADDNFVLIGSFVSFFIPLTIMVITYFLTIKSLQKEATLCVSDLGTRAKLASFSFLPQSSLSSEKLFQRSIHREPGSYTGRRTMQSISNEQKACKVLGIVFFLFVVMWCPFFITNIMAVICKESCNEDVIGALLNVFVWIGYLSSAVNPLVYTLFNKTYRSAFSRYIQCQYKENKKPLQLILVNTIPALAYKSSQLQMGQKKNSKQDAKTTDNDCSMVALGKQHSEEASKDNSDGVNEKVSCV
How it was run: (§1)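 Crude membranes (5-25 μg protein) from HEK293 cells stably expressing human 5-HT2A or 5-HT2C. Radioligand [125I]DOI at 0.5 nM final; 10 μM cold DOI defines nonspecific binding. Buffer 20 mM HEPES pH 7.4, 10 mM MgCl2; 1 h at room temperature. Eight concentrations (1 pM–10 μM), each in triplicate. Vacuum filtration on GF/C, Tris wash, scintillation counting; pKi.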

[2] = molecular target: T2, 5-hydroxytryptamine receptor 2C (Homo sapiens, UniProt P28335); test: Displacement of [125I]DOI from human recombinant 5HT2C receptor expressed in HEK293 cells by scintillation counting
T2 sequence (P28335 whole entry): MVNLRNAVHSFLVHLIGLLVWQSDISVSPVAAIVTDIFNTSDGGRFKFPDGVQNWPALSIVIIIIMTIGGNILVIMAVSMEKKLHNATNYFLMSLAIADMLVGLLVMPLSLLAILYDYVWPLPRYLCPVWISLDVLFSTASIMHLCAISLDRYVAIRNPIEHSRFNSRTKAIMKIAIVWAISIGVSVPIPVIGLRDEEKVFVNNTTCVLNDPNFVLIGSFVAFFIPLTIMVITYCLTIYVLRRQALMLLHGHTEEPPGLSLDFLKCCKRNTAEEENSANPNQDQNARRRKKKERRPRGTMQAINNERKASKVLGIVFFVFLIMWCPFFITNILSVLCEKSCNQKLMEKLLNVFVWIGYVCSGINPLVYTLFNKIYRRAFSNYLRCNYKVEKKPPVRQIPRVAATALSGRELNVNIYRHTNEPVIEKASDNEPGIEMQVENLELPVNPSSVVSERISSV

[3] = molecular target: T1, 5-hydroxytryptamine receptor 2A; test: Activity at human 5HT2A receptor expressed in HEK293 cells assessed as [3H]inositol phosphate production by scintillation counting; assay type: functional, cell-based
How it was run: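 HEK-293 cells transiently transfected with a mutated, constitutively active h5-HT2A receptor, labeled 18 h with […] [3H]myoinositol in serum- and myoinositol-free DMEM. Then 3 h at 37 °C in HBSS with LiCl (10 mM final), pargyline and compound. Lysis with ice-cold 0.1 M formic acid; total [3H]IP separated on AG1-X8 resin and counted by scintillation. Inverse-agonist pIC50.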

[4] = molecular target: T1, 5-hydroxytryptamine receptor 2A; test: Displacement of [125I]DOI from human recombinant 5HT2A receptor expressed in HEK293 cells by scintillation counting
[5] = molecular target: T2, 5-hydroxytryptamine receptor 2C; test: Displacement of [3H]DOI from human recombinant 5HT2C receptor expressed in HEK293 cells by scintillation counting; assay type: cell-based; settings: in the assay text read “[125I]DOI” for “[3H]DOI”; how it was run: as §1
Rattus norvegicus [6] = test: Effect on behavioral activity in Wistar rat assessed as decrease in number of non-rapid eye movement bouts at 1.4 mg/kg, po after 2 hrs; assay type: functional, organism-based; parameters: dose 1.4 mg/kg
How it was run: (§2)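 Male Wistar rats (300 ± 25 g) implanted for continuous EEG/EMG recording, 1 week recovery. Repeated-measures design: each rat received each treatment, including 80% Tween-80 vehicle, in random order by oral gavage. Non-REM sleep parameters scored hourly after dosing; at least five rats per compound.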

Rattus norvegicus [7] = test: Effect on behavioral activity in Wistar rat assessed as increase in non-rapid eye movement delta power at 1.4 mg/kg, po after 4 hrs; assay type: functional, organism-based; parameters: dose 1.4 mg/kg; how it was run: as §2
[8] = Half life in Wistar rat at 1.4 mg/kg, po; assay type: ADME, organism-based; parameters: dose 1.4 mg/kg, route oral; settings: in vivo
How it was run: (§3)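 Male Wistar rats, fasted overnight, single oral dose in 80% Tween-80/20% water. Jugular vein blood sampled serially over 24 h ([…]); sodium-heparin plasma stored at -70 °C, quantified by HPLC/MS/MS (LLOQ 1 ng/mL, ULOQ 2000 ng/mL). n = 2-3 animals; noncompartmental analysis; values as mean ± SD.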

[9] = AUC (0 to infinity) in Wistar rat at 1.4 mg/kg, po; assay type: ADME, organism-based; parameters: time infinity, dose 1.4 mg/kg, route oral; settings: plasma; how it was run: as §3
[10] = Tmax in Wistar rat at 1.4 mg/kg, po; assay type: ADME, organism-based; parameters: dose 1.4 mg/kg, route oral; settings: in vivo; how it was run: as §3
[11] = Cmax in Wistar rat at 1.4 mg/kg, po; assay type: ADME, organism-based; parameters: dose 1.4 mg/kg, route oral; settings: in vivo; how it was run: as §3
Rattus norvegicus [12] = test: Effect on behavioral activity in Wistar rat assessed as increase in non-rapid eye movement bout length at 1.4 mg/kg, po after 1 hrs; assay type: functional, organism-based; parameters: dose 1.4 mg/kg; how it was run: as §2
Rattus norvegicus [13] = test: Effect on behavioral activity in po dosed Sprague-Dawley rat assessed as reversal of DOI-induced inhibition of rearing behavior; assay type: functional
How it was run: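 Adult male Sprague-Dawley rats dosed orally with compound 45 min before DOI (0.3 mg/kg), which lowers rearing. Fifteen minutes later, rearing recorded in photocell-monitored locomotor activity cages. A dose-response curve for reversal of DOI-induced rearing decrease yields an ED50.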

[14] = molecular target: 5-hydroxytryptamine receptor 2A (Rattus norvegicus, UniProt P14842); test: Displacement of [125I]DOI from rat recombinant 5HT2A receptor by scintillation counting
5-hydroxytryptamine receptor 2A (Rattus norvegicus, UniProt P14842), sequence (P14842 whole entry): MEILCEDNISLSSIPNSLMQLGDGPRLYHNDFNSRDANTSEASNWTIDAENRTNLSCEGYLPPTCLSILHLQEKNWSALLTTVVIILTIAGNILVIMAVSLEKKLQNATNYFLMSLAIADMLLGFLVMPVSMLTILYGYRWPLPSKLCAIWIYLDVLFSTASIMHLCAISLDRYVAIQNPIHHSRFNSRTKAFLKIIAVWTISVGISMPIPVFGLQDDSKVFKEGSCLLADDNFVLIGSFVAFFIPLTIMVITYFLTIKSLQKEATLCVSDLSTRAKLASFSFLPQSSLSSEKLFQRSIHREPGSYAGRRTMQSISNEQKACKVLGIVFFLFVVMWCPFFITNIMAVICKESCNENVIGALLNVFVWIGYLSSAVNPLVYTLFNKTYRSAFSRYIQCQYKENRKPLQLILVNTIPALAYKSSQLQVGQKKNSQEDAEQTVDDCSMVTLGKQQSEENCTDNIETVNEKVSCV

Rattus norvegicus [15] = test: Effect on behavioral activity in Wistar rat assessed as increase in non-rapid eye movement delta power at 1.4 mg/kg, po after 1 hr; assay type: functional, organism-based; parameters: dose 1.4 mg/kg; how it was run: as §2
Rattus norvegicus [16] = test: Effect on behavioral activity in Wistar rat assessed as increase in non-rapid eye movement delta power at 1.4 mg/kg, po after 2 hrs; assay type: functional, organism-based; parameters: dose 1.4 mg/kg; how it was run: as §2

Ki [1] [nM] | Ki [2] [nM] | IC50 ([3]; read-out: pIC50 (converted)) [nM] | Ki [4] [nM] | Ki [5] [nM] | Compound | also measured
0.251 | 3.98 | 1 | – | – | COc1ccc(NC(=O)Nc2ccc(F)cc2)cc1-c1c(Br)cnn1C(C)C | –
1.58 | 398 | 50.1 | – | – | COc1ccc(NC(=O)Nc2ccc(N(C)C)cc2)cc1-c1c(Br)cnn1C | –
– | – | 0.631 | 0.631 | 158 | COc1ccc(NC(=O)Nc2ccc(F)cc2F)cc1-c1c(Br)cnn1C [NELOTANSERIN] | Activity (Rattus norvegicus [6]): Active; Activity (Rattus norvegicus [7]): Active; half-life [8]: 3 h; AUC(0-inf) [9]: 298 ng·h/mL; Tmax [10]: 3 h; Cmax [11]: 44 ng/mL; Activity (Rattus norvegicus [12]): Active; ED50 (Rattus norvegicus [13]): 0.7 mg/kg; Ki [14]: 5.01 nM
0.251 | 3.98 | 0.501 | – | – | COc1ccc(NC(=O)Nc2ccc(Br)cc2)cc1-c1c(Br)cnn1C | –
1 | 398 | – | – | – | COc1ccc(NC(=O)Nc2ccccc2F)cc1-c1c(Br)cnn1C | –
0.251 | 31.6 | 0.251 | – | – | COc1ccc(NC(=O)Nc2ccc(F)cc2)cc1-c1c(Br)cnn1C | Activity (Rattus norvegicus [6]): Active; Activity (Rattus norvegicus [15]): Active; Activity (Rattus norvegicus [16]): Active; half-life [8]: 2 h; AUC(0-inf) [9]: 507 ng·h/mL; Tmax [10]: 4 h; Cmax [11]: 85 ng/mL; ED50 (Rattus norvegicus [13]): 0.7 mg/kg
0.501 | – | 0.398 | – | 126 | COc1ccc(NC(=O)Nc2ccc(OC)c(-c3c(Br)cnn3C)c2)cc1 | –
0.501 | – | 1.26 | – | 2.51 | COc1ccc(NC(=O)Nc2ccc(Cl)cc2)cc1-c1c(Br)cnn1C(C)C | –
– | 39.8 | 0.794 | 0.316 | – | COc1ccc(NC(=O)Nc2cccc(F)c2)cc1-c1c(Br)cnn1C | –
– | 3.98 | 1.58 | 0.316 | – | COc1ccc(NC(=O)Nc2ccc(C(F)(F)F)cc2)cc1-c1c(Br)cnn1C | –
– | – | 1.58 | 0.316 | 10 | CC(C)Oc1ccc(NC(=O)Nc2ccc(Cl)cc2)cc1-c1c(Br)cnn1C | –
0.251 | – | 0.398 | – | 15.8 | COc1ccc(NC(=O)Nc2cccc(Cl)c2)cc1-c1c(Br)cnn1C | –
– | – | 2.51 | 0.316 | 25.1 | COc1ccc(NC(=O)Nc2ccc(C(C)C)cc2)cc1-c1c(Br)cnn1C | –

Second part, the compound before the results:

Compound | Ki [1] [nM] | Ki [2] [nM] | IC50 ([3]; read-out: pIC50 (converted)) [nM] | Ki [4] [nM] | Ki [5] [nM] | also measured
COc1ccc(NC(=O)Nc2ccc(Cl)c(C(F)(F)F)c2)cc1-c1c(Br)cnn1C | – | 3.16 | 0.794 | 0.316 | – | –
COc1ccc(NC(=O)Nc2cccc(C(C)=O)c2)cc1-c1c(Br)cnn1C | 2.51 | – | 3.98 | – | 251 | –
COc1ccc(NC(=O)Nc2ccc(Cl)cc2C(F)(F)F)cc1-c1c(Br)cnn1C | 0.501 | – | 2.51 | – | 126 | –
Cn1ncc(Br)c1-c1cc(NC(=O)Nc2ccc(Cl)cc2)ccc1OCc1ccccc1 | 5.01 | – | 7.94 | – | 158 | –
COc1ccc(NC(=O)Nc2ccc(Cl)cc2)cc1-c1ccnn1C | – | – | 1 | – | 158 | –
CCOc1ccc(NC(=O)Nc2ccc(Cl)cc2)cc1-c1c(Br)cnn1C | 0.251 | – | – | – | 2 | –
COc1ccc(NC(=O)Nc2ccc(F)c(F)c2)cc1-c1c(F)cnn1C | 1.26 | 398 | 2.51 | – | – | –
COc1ccc(NC(=O)Nc2cc(F)cc(F)c2)cc1-c1c(Br)cnn1C | – | – | 1.26 | 0.316 | 15.8 | –
Cn1ncc(Br)c1-c1cccc(NC(=O)Nc2ccc(Cl)cc2)c1 | – | – | – | – | – | IC50 [3]: 19 nM
COc1ccc(NC(=O)Nc2ccc(Cl)cc2Cl)cc1-c1c(Br)cnn1C | 0.2 | – | 1.26 | – | 25.1 | –
Cn1ncc(Br)c1-c1cc(NC(=O)Nc2ccc(Cl)cc2)ccc1OCc1ccc(Cl)cc1 | 20 | – | 12.6 | – | 251 | –
COc1ccc(NC(=O)Nc2ccc(F)cc2F)cc1-c1c(Cl)cnn1C | – | 316 | 1 | 0.631 | – | –
COc1ccc(NC(=O)Nc2cccc(C#N)c2)cc1-c1c(Br)cnn1C | 0.501 | 63.1 | 6.31 | – | – | –
COc1ccc(NC(=O)Nc2cc(C(F)(F)F)cc(C(F)(F)F)c2)cc1-c1c(Cl)cnn1C | 1 | 63.1 | 3.98 | – | – | –
COc1ccc(NC(=O)Nc2ccc(F)c(F)c2)cc1-c1c(Cl)cnn1C | 0.251 | – | 0.501 | – | 25.1 | –
Cn1ncc(Br)c1-c1cc(NC(=O)Nc2ccc(Cl)cc2)ccc1OCCc1ccccc1 | – | – | 50.1 | 6.31 | 794 | –
COc1ccc(NC(=O)Nc2cc(C(F)(F)F)cc(C(F)(F)F)c2)cc1-c1c(Br)cnn1C | – | 31.6 | 2 | 0.398 | – | –
Cn1ncc(Br)c1-c1cc(NC(=O)Nc2ccc(Cl)cc2)ccc1O | – | – | – | 0.398 | 50.1 | –
Cn1ncc(Br)c1-c1cc(NC(=O)Nc2ccc(Cl)cc2)ccc1OC(F)(F)F | 0.794 | – | 15.8 | – | 15.8 | –
COc1ccc(NC(=O)Nc2cccc(C(F)(F)F)c2)cc1-c1c(Br)cnn1C | – | – | 0.398 | 0.398 | 15.8 | –
Cn1ncc(Br)c1-c1cccc(NC(=O)Nc2ccc(OC(F)(F)F)cc2)c1 | – | – | – | – | – | IC50 [3]: 120 nM
